Inhibition and EC50 data for 16 compounds are collected here from ChEMBL document CHEMBL1132453, “Heteroarotinoids inhibit head and neck cancer cell lines in vitro and in vivo through both RAR and RXR retinoic acid receptors” (J Med Chem, 1999).

The Inhibition is the change of the read-out against control, counted positive when it falls. The EC50 is the midpoint of the concentration-response curve.

Test [1] concerns SCC-2 (Homo sapiens). Put plainly: Inhibition of SCC-2 cell proliferation. Set-up: concentration or dose not given beside the values.
Test [2] relates to SCC-38 (Homo sapiens). Description: Inhibition of SCC-38 cell proliferation. Set-up: concentration or dose not given beside the values.
In test [3] the target is T1, Retinoic acid receptor beta (Homo sapiens, UniProt P10826).
T1 sequence (P10826 whole entry): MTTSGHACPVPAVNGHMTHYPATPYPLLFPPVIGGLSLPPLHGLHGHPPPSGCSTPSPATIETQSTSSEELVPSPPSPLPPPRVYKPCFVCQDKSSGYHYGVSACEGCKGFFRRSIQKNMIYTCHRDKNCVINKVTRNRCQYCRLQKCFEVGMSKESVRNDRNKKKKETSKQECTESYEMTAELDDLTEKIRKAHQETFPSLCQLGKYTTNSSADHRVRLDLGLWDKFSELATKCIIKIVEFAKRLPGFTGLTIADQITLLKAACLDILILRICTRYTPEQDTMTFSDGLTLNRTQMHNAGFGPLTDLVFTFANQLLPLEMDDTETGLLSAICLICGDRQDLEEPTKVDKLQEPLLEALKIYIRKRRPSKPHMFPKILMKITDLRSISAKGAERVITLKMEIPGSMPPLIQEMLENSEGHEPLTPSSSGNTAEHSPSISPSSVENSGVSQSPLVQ
Put plainly: Transcriptional activation in CV-1 cells expressing human Retinoic acid receptor RAR beta. The class given is cell-based. In outline: (§1)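 CV-1 cells were plated at 7.5 × 10^4/well and transfected 24 h later (FuGENE6). Each well got a receptor vector (human RARα/β/γ in pECE or mouse RXRα/β/γ in pSG5), a βRARE-tk-CAT reporter and a β-actin-βGal control. After 16-18 h, ligand was added in 10-fold steps from 10^-10 to 10^-5 M (0.01% DMSO) for 24 h. CAT was measured by ELISA and normalised to βGal. Triplicates, repeated at least twice.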

Test [4] has as its target T2, Retinoic acid receptor RXR-gamma (Mus musculus, UniProt P28705).
T2 sequence (P28705 whole entry): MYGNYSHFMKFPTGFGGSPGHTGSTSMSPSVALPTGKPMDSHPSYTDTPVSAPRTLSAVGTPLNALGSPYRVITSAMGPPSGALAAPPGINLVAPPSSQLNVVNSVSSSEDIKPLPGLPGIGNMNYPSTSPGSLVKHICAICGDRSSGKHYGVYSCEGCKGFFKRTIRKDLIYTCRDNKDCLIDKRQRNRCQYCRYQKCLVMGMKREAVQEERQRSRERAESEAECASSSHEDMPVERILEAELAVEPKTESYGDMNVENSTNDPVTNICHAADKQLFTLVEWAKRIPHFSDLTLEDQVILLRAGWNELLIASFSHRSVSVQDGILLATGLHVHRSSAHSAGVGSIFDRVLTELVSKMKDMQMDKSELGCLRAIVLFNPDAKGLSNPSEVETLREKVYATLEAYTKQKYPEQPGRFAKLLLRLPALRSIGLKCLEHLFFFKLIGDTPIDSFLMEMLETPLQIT
Put plainly: Transcriptional activation of CV-1 cells expressing murine Retinoid X receptor RXR gamma. The test is classed as cell-based. In outline: as §1

The target in test [5] is T3, Retinoic acid receptor alpha (Homo sapiens, UniProt P10276).
T3 sequence (P10276 whole entry): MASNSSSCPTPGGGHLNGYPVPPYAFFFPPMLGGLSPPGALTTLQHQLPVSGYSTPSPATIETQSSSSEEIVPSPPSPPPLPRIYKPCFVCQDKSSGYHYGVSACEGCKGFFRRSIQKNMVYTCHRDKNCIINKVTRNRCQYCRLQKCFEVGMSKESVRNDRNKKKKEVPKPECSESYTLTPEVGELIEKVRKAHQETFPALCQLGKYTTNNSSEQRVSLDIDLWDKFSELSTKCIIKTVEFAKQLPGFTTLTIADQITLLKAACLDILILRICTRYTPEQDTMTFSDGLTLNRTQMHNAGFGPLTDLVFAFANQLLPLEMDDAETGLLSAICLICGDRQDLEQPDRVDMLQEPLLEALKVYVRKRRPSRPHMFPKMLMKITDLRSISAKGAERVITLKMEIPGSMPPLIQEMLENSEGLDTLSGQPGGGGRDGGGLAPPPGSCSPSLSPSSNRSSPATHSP
Description: Transcriptional activation in CV-1 cells expressing human Retinoic acid receptor RAR alpha. The test is classed as cell-based. In outline: as §1

Test [6] has as its target T4, Retinoic acid receptor gamma (Homo sapiens, UniProt P13631).
T4 sequence (P13631 whole entry): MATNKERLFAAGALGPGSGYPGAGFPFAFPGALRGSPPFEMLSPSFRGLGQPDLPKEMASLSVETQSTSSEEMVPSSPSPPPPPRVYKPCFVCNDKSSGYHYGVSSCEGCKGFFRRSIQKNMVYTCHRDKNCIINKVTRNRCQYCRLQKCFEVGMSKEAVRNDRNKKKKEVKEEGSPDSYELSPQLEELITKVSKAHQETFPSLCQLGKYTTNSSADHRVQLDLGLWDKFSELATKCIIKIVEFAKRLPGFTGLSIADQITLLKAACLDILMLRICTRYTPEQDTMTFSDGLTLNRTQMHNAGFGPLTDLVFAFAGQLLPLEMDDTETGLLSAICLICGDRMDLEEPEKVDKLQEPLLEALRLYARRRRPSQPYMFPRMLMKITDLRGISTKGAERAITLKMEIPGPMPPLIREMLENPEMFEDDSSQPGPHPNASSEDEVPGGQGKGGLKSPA
Description: Transcriptional activation in CV-1 cells expressing human Retinoic acid receptor RAR gamma. The test is classed as cell-based. In outline:
as §1

The target in test [7] is T5, Retinoic acid receptor RXR-alpha (Mus musculus, UniProt P28700).
T5 sequence (P28700 whole entry): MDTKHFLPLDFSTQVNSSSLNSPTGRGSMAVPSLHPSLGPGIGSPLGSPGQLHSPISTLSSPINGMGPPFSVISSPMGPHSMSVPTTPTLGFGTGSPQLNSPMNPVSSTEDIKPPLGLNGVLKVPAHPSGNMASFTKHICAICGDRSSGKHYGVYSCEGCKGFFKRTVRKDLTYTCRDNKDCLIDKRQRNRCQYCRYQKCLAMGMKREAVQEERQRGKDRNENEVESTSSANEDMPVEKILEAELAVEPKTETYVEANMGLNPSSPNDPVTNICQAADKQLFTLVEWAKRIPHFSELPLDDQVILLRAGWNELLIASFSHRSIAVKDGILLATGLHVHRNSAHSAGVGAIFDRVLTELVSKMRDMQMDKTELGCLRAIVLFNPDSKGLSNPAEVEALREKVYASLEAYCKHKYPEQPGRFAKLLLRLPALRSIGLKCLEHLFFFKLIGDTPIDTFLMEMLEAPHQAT
Description: Transcriptional activation of CV-1 cells expressing murine Retinoid X receptor RXR alpha. The class given is cell-based. In outline: as §1

In test [8] the target is T6, Retinoic acid receptor RXR-beta (Mus musculus, UniProt P28704).
T6 sequence (P28704 whole entry): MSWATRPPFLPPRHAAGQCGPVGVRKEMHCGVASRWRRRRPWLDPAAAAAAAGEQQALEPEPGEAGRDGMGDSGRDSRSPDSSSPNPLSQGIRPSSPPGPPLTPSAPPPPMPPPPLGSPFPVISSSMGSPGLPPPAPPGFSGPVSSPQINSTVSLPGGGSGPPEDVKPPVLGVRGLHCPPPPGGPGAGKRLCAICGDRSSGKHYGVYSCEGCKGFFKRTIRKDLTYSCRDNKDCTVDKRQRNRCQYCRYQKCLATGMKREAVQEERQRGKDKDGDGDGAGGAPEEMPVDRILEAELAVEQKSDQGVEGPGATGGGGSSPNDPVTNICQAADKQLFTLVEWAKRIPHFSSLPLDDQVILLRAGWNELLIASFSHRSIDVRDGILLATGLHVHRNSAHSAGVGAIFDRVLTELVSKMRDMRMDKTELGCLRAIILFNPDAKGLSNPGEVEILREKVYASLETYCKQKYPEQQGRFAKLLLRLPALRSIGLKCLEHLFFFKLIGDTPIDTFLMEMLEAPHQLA
Put plainly: Transcriptional activation of CV-1 cells expressing murine Retinoid X receptor RXR beta. The test is classed as cell-based. In outline:
as §1

The test system of test [9] is SCC-2 (Homo sapiens). Put plainly: Inhibition of SCC-2 cell proliferation.
The test system of test [10] is SCC-38 (Homo sapiens). Description: Inhibition of SCC-38 cell proliferation.

Turning to `CCOC(=O)c1ccc(OC(=O)c2ccc3c(c2)C(C)(C)CCN3C(C)C)cc1`, the Inhibition in test [1] is 5%; in test [2], 15%.

`C/C(=C\c1ccc(C(=O)O)cc1)c1ccc2c(c1)C(C)(C)CO2`: the Inhibition in test [1] and in test [2] was 1% in each case.

On to `CCCCCCCCC1CCc2cc(/C(C)=C/c3ccc(C(=O)OCC)cc3)ccc2S1` (centres undefined), for which the Inhibition in test [1] was determined as 10%; in test [2], 17%.

`CCOC(=O)c1ccc(OC(=O)c2ccc3c(c2)C(C)(C)CCO3)cc1`: the Inhibition in test [1] was -6%; in test [2] it was 13%.

`COC(=O)c1ccc(C(=O)Oc2c(C)cc3c(c2C)C(C)(C)C=C(C)O3)cc1`: the Inhibition in test [1] is listed as 15%; in test [2], -8%.

With `COC(=O)c1ccc(N(OC)C(=O)c2ccc3c(c2)C(C)(C)CCO3)cc1`, the Inhibition in test [1] is recorded as 3%; in test [2], 17%.

For `COC(=O)c1ccc(C(=O)Oc2c(C)cc3c(c2C)C(C)(C)CC(C)(C)O3)cc1`, the Inhibition is listed as -1% in [1] and 9% in [2].

As to `CCOC(=O)c1ccc(OC(=O)c2cc3c(cc2OC)C(C)(C)COC3(C)C)cc1`, the values for the Inhibition in test [1] and in test [2] were 52% and 6%, respectively.

For the compound `CCOC(=O)c1ccc(OC(=O)c2cc3c(cc2OC)C(C)(C)CCC3(C)C)cc1`, the Inhibition in test [1] is listed as 15%; in test [2], 12%.

`COC(=O)c1ccc(C(=O)Nc2ccc3c(c2)C(C)(C)CC(C)(C)S3)cc1`: the EC50 in test [3] is 1000 nM; in test [4], 302 nM; in test [5], 225 nM; in test [6], 152 nM; in test [7] it was 84 nM; in test [8], 1000 nM. The Inhibition came to 64% in test [9] and 37% in test [10].

Regarding `CCOC(=O)/C=C(C)/C=C/C=C(\C)c1ccc2c(c1)OCCO2`, the Inhibition in test [1] is listed as -33%; in test [2] it was -2%.

Take `CCOC(=O)c1ccc(OC(=O)c2cc3c(cc2C)N(C)CCC3(C)C)cc1`: the Inhibition was determined as 9% in test [1] and 7% in [2].

Take `CC1(C)CCOc2ccc(C(=O)Oc3ccc(/C=N/N=C(/N)S)cc3)cc21`: the EC50 is more than 10000 nM in test [3]; 1900 nM in [4]; more than 10000 nM in test [5]; more than 10000 nM in test [6]; 294 nM in [7]; 84 nM in test [8]. Further, the Inhibition is listed as 19% in [1] and 18% in test [2].

Turning to `CC(/C=C/C=C(\C)c1ccc2c(c1)C(C)(C)CCS2)=C\C(=O)O`, the Inhibition in [1] was 2%; in test [2], 1%.

For `CCOC(=O)c1ccc(OC(=O)c2ccc3c(c2)C(C)(C)CCN3C)cc1`, the Inhibition in [1] was 12%; in test [2], 13%.

Regarding `CC1=C(/C=C/C(C)=C\C=C\C(C)=C\C(=O)O)C(C)(C)CCC1` [ALITRETINOIN], the Inhibition was determined as 13% in test [1] and 10% in test [2].
